Laboratory results: ChEMBL document CHEMBL4765395, “Design, diversity-oriented synthesis and biological evaluation of novel heterocycle derivatives as non-nucleoside HBV capsid protein inhibitors” (Eur J Med Chem, 2020)
Each block holds one compound with its values, some of them ahead of it. Active and inactive are the calls of the source. The calls are words filed in the database; no cut-off is given here.

What was measured:
HepG2 2.2.15 [1] = experiment: Cytotoxicity against human HepG2.2.15 cells assessed as reduction in cell viability at 50 uM incubated for 4 days prior to compound washout followed by compound addition and measured after 4 days by CCK8 assay relative to control; type: cell-based; conditions: hepg2 2.2.15, 192 h, time 8 day
Hepatitis B virus [2] = experiment: Antiviral activity against HBV infected in human HepG2.2.15 cells assessed as reduction in intracellular viral DNA level at 50 uM incubated for 4 days prior to compound washout followed by compound addition and measured after 4 days by fluorogenic probe based RT-qPCR analysis relative to control; type: functional; conditions: for inhibition at 50 µM: HepG2.2.15, 192 h, time 8 day
HepG2 2.2.15 [3] = experiment: Cytotoxicity against human HepG2.2.15 cells assessed as reduction in cell viability at 100 uM incubated for 4 days prior to compound washout followed by compound addition and measured after 4 days by CCK8 assay relative to control; type: cell-based; conditions: hepg2 2.2.15, 192 h, time 8 day
Procedure, shortened: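 Three wells of 4000 HepG2.2.15 cells per well received a single 100 µM concentration for 8 days, with medium replaced on day 4. CCK-8 (10%) was added 0.5 h before the end, and OD was read at 450 and 630 nm. Percent cell death was calculated against untreated cells.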

Hepatitis B virus [4] = experiment: Antiviral activity against HBV infected in human HepG2.2.15 cells assessed as […] at 100 uM incubated for 4 days prior to compound washout followed by compound addition and measured after 4 days by fluorogenic probe based RT-qPCR analysis relative to control; type: functional; conditions: for inhibition at 100 µM: HepG2.2.15, 192 h, time 8 day; for inhibition: time 8.0 day
[5] = Selectivity index, ratio of CC50 for human HepG2.2.15 cells to IC50 for antiviral activity against HBV infected in human HepG2.2.15 cells assessed as reduction in intracellular viral DNA level; type: toxicity, cell-based; conditions: read-out: Ratio CC50/IC50
[6] = Cytotoxicity against human HepG2.2.15 cells assessed as reduction in cell viability incubated for 4 days prior to compound washout followed by compound addition and measured after 4 days by CCK8 assay; type: cell-based, HepG2 2.2.15; conditions: time 8 day
Procedure, shortened: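 Cytotoxicity in HepG2.2.15 cells was measured with five doses (100, 20, 4, 0.8, 0.16 µM) over 8 days, with medium changed on day 4. CCK-8 (10%) was added 0.5 h before the end, OD was read at 450/630 nm, and CC50 is the concentration killing 50% of cells against untreated controls.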

[7] = Selectivity index, ratio of CC50 for human HepG2.2.15 cells to IC50 for antiviral activity against HBV infected in human HepG2.2.15 cells assessed as reduction in HBsAg secretion; type: toxicity, cell-based; conditions: read-out: Ratio CC50/IC50
Hepatitis B virus [8] = experiment: Antiviral activity against HBV infected in human HepG2.2.15 cells assessed as reduction in HBeAg secretion incubated for 4 days prior to compound washout followed by compound addition and measured after 4 days by ELISA; type: functional, organism-based
Procedure, shortened: (§1)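 Five doses (100, 20, 4, 0.8, 0.16 µM) were added in triplicate to HepG2.2.15 cultures for 8 days, with fresh medium on day 4 and untreated controls. Day-8 supernatants were assayed for HBsAg and HBeAg by ELISA kit with absorbance read-out. IC50 is the concentration giving 50% inhibition of antigen secretion.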

Hepatitis B virus [9] = experiment: Antiviral activity against HBV infected in human HepG2.2.15 cells assessed as […] incubated for 4 days prior to compound washout followed by compound addition and measured after 4 days by fluorogenic probe based RT-qPCR analysis; type: functional, organism-based
HepG2 2.2.15 [10] = experiment: Cytotoxicity against human HepG2.2.15 cells assessed as reduction in cell viability at 20 uM incubated for 4 days prior to compound washout followed by compound addition and measured after 4 days by CCK8 assay relative to control; type: cell-based; conditions: hepg2 2.2.15, 192 h, time 8 day
Hepatitis B virus [11] = experiment: Antiviral activity against HBV infected in human HepG2.2.15 cells assessed as reduction in HBsAg secretion incubated for 4 days prior to compound washout followed by compound addition and measured after 4 days by ELISA; type: functional, organism-based; procedure, shortened: as §1
Hepatitis B virus [12] = experiment: Antiviral activity against HBV infected in human HepG2.2.15 cells assessed as reduction in intracellular viral DNA level at 20 uM incubated for 4 days prior to compound washout followed by compound addition and measured after 4 days by fluorogenic probe based RT-qPCR analysis relative to control; type: functional; conditions: for inhibition at 20 µM: HepG2.2.15, 192 h, time 8 day
[13] = Selectivity index, ratio of CC50 for human HepG2.2.15 cells to IC50 for antiviral activity against HBV infected in human HepG2.2.15 cells assessed as reduction in HBeAg secretion; type: toxicity, cell-based; conditions: read-out: Ratio CC50/IC50

SMILES: CCOC(=O)c1cnc(-c2ccccc2)nc1CC(C)C
- Activity (HepG2 2.2.15 [1]): Non-Toxic
- inhibition at 50 µM (Hepatitis B virus [2]): 37.3%

SMILES: CCOC(=O)c1cn(-c2cccc(F)c2)nc1NCc1ccccc1
- Activity (HepG2 2.2.15 [3]): Non-Toxic
- inhibition at 100 µM (Hepatitis B virus [4]): 14.6%

SMILES: CC(C)Cc1nc(-c2ccccc2)ncc1C(=O)NCc1ccccc1
- Activity (HepG2 2.2.15 [1]): Non-Toxic
- inhibition (Hepatitis B virus [2]; time 8.0 day): inactive

- IC50 (Hepatitis B virus [8]): 62.3 µM
- IC50 (Hepatitis B virus [9]): 40.5 µM
- IC50 (Hepatitis B virus [11]): 3.8 µM
SMILES: CC(C)Cc1nc(-c2ccncc2)sc1C(=O)NCc1ccc(F)cc1
- selectivity ratio [5]: > 2.5
- CC50 at 192 h [6]: > 100 µM
- selectivity ratio [7]: > 26.3
- Activity (HepG2 2.2.15 [10]): 35.8%
- inhibition at 20 µM (Hepatitis B virus [12]): 57.8%
- selectivity ratio [13]: > 1.6

SMILES: CCOC(=O)c1cn(-c2nccs2)nc1NCc1ccccc1
- Activity (HepG2 2.2.15 [3]): 30.4%
- inhibition (Hepatitis B virus [4]): inactive

SMILES: CC(C)Cc1nc(NC(=O)c2cccs2)sc1C(=O)NCc1ccc(F)cc1
- Activity (HepG2 2.2.15 [10]): 15.2%
- inhibition (Hepatitis B virus [12]; time 8.0 day): inactive

SMILES: O=C(NCc1ccc(F)cc1F)c1cn(-c2nccs2)nc1NCc1ccccc1
- Activity (HepG2 2.2.15 [3]): 16.9%
- inhibition at 100 µM (Hepatitis B virus [4]): 32.9%

SMILES: CCOC(=O)c1cn(-c2cccc(F)c2)nc1NC
- Activity (HepG2 2.2.15 [3]): 5.7%
- inhibition (Hepatitis B virus [4]): inactive

SMILES: O=C(NCc1ccc(F)cc1Cl)c1cn(-c2nccs2)nc1NCc1ccccc1
- Activity (HepG2 2.2.15 [3]): 29.2%
- inhibition at 100 µM (Hepatitis B virus [4]): 41.6%

SMILES: CCOC(=O)c1cnc(-c2cccc(F)c2)nc1CC(C)C
- Activity (HepG2 2.2.15 [1]): Non-Toxic
- inhibition at 50 µM (Hepatitis B virus [2]): 46.3%

SMILES: CC(C)Cc1nc(-c2cc3ccccc3s2)sc1C(=O)NCc1ccc(F)cc1
- Activity (HepG2 2.2.15 [10]): Non-Toxic
- inhibition at 20 µM (Hepatitis B virus [12]): 21.1%

- IC50 (Hepatitis B virus [8]): 9.7 µM
- IC50 (Hepatitis B virus [9]): 9.9 µM
- IC50 (Hepatitis B virus [11]): > 100 µM
SMILES: CC(C)Cc1nc(-c2cccc(F)c2)ncc1C(=O)O
- selectivity ratio [5]: > 10.1
- CC50 at 192 h [6]: > 100 µM
- Activity (HepG2 2.2.15 [1]): Non-Toxic
- selectivity ratio [13]: > 10.3
- inhibition at 50 µM (Hepatitis B virus [2]): 54.2%

SMILES: CCNc1nn(-c2cccc(F)c2)cc1C(=O)OCC
- Activity (HepG2 2.2.15 [3]): 10.9%
- inhibition at 100 µM (Hepatitis B virus [4]): 39.9%
